Assay outcomes (PubChem BioAssay)
UHRF1 binding = blocks human UHRF1 binding to methylated DNA; Q96T88; UHRF1 binding to methylated oligo, TR-FRET; inhibition, % at 4.4 µM; hit rate 0.75% among 370,000; AID 687016; in the data active = inhibition above about 21%;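 also: UHRF1 SRA domain binding a hemimethylated CpG hairpin DNA probe; 0% = median of test compound wells and 100% = reference inhibitor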
DDE Tn7 FP inh = disrupts Tn7 cyclic peptide binding to fibrin D-Dimer-E complex | P02675 | inhibition, % at 8.3 µM | FP displacement of FITC-Tn7 peptide from fibrin DD(E); 0% = median of compound wells per plate | hit rate 0.13% among 370,000;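 active = inhibition above the mean of compounds falling within the control limits plus 3 SD of them, cut at about 14% in these data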;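 also: 0% = plate median of compound wells and 100% = 10 µM Aha-Tn7 peptide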
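Measure: % inhibition scaled between sample-field median and high-control FP; Test system: human fibrin DD(E); Quantity: 2 µM final DD(E) protein; Doses: one dose, 8.3 µM nominal; Schedule: compound with protein 10 min, then 3 h after probe, room temperature; Detection: fluorescence polarization; Medium: Tris buffer with calcium and detergent, pH 7.8.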
LEDGF integ inh = blocks HIV-1 LEDGF/p75-dependent DNA integration. TR-FRET IN-LEDGF/p75 DNA integration, Eu/Cy5. inhibition, % at 3.7 µM. hit rate 0.64% among 370,000. AID 743269;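 active = inhibition above the screen-wide mean plus 3 SD, cut at about 13% in these data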;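 also: signal is the Cy5 over europium emission ratio at 671 and 618 nm; 0% = plate median of compound wells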
TDP2 inh = TDP2 (human) inhibition, absorbance primary screen; O95551; recombinant TDP2, T5PNP hydrolysis, p-nitrophenol absorbance 415 nm; inhibition, % at 12.8 µM; hit rate 0.34% among 370,000;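 active = inhibition above the mean of all tested compounds plus 3 SD, set per campaign, cut at about 25% in these data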;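 also: 0% = DMSO with enzyme and 100% = buffer with substrate but no TDP2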
Target sequence (O95551 whole entry, looked up): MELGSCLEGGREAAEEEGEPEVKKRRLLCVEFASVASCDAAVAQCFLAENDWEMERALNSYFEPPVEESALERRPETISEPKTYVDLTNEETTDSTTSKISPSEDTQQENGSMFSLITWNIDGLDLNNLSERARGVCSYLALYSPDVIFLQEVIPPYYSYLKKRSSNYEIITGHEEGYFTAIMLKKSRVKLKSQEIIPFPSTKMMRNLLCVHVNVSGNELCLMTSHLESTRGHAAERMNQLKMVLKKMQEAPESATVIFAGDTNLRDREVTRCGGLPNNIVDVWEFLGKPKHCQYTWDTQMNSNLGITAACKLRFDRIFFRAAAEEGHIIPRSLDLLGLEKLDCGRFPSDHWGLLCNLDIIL
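System – recombinant human TDP2 · Quantity – TDP2 enzyme at 120 nM final · Doses – single concentration, 12.8 µM nominal, with 1% DMSO · Incubation – 2 h at 37 °C · Measured by – epi absorbance of p-nitrophenol freed from T5PNP by hydrolysis · Read-out – % inhibition relative to enzyme-containing and enzyme-free wells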
MBD2 inh = inhibitors of human MBD2 binding to methylated oligonucleotide; inhibition, % at 4.4 µM; TR-FRET; Q9UBB5; AID 686964; hit rate 0.31% among 370,000; in the data active = inhibition above about 13%
Tn6 DDE FP = disrupts Tn6 cyclic peptide binding to fibrin D-Dimer-E complex | hit rate 0.21% among 370,000 | inhibition, % at 8.3 µM | Fibrin DD(E) TRITC-Tn6 fluorescence polarization displacement;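 active = inhibition above a per-campaign cutoff: mean of compounds within control limits plus 3 SD, cut at about 15% in these data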;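 also: 0% = median of all compound wells on the plate and 100% = blocking peptide control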
DDE Tn7 confirm = DD(E)-Tn7 binding inhibition, FP confirmation | shares compounds with DDE Tn7 FP inh | FP displacement of TRITC-Tn7 peptide from DD(E); 0% set at plate's compound-well median | inhibition, % at 8.3 µM | hit rate 5% among 460;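 active = inhibition above the campaign cutoff, the mean of compounds within control limits plus 3 SD, cut at about 14% in these data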;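 also: 100% = median FP of high control wells holding Aha-Tn7 inhibitor peptide; displacers lower polarization since freed probe rises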
DDE Tn7 FP ctr = DD(E)-Tn7 binding inhibition, counter-screen. AID 720633. hit rate 3% among 460. shares compounds with DDE Tn7 FP inh. fibrin DD(E), TRITC-Tn7 probe displacement, fluorescence polarization. inhibition, % at 8.3 µM;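 active = inhibition above the cutoff, the mean of compounds lying between the control bounds plus 3 SD of those compounds, cut at about 17% in these data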;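 also: 0% = median of compound sample wells and 100% = excess unlabeled Aha-Tn7 peptide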
Tn6 DDE ctr = DD(E)-Tn6 binding inhibition, counter-screen; inhibition, % at 8.3 µM; shares compounds with Tn6 DDE FP; hit rate 2% among 680; Fibrin DD(E), TRITC-Tn6 fluorescence polarization displacement; 0% = median of compound wells, not DMSO;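 active = inhibition above the mean of test compounds lying between the control limits plus 3 SD of those, cut at about 14% in these data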;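 also: 0% = median of compound wells and 100% = wells with Aha-Tn7 blocking peptide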
DDE Tn6 confirm = DD(E)-Tn6 binding inhibition, FP confirmation; shares compounds with Tn6 DDE FP; FP displacement of TRITC-Tn6 peptide from DD(E); 0% = per-plate median of test wells; inhibition, % at 8.3 µM; hit rate 10% among 680;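 active = inhibition above the mean of compounds lying within the control limits plus 3 SD, cut at about 16% in these data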;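 also: 100% = high control wells holding a competing inhibitor peptide at 10 µM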
* = called active by the depositor; nt = not tested or not shown. An excerpt weighted towards active compounds, which were near 1.9% of everything screened.

SMILES	UHRF1 binding	DDE Tn7 FP inh	LEDGF integ inh	TDP2 inh	MBD2 inh	Tn6 DDE FP	Tn6 DDE ctr	DDE Tn6 confirm	others
N#CC1=C(N)Oc2ccc3ccc(O)cc3c2C1c1ccsc1 (centres undefined)	11	23*	3	1	2	169*	8	38*	DDE Tn7 confirm=8;DDE Tn7 FP ctr=38*
CC(OC(=O)c1cccc([N+](=O)[O-])c1)C(=O)N1CCc2ccccc21 (centres undefined)	-1	-12	1	-16	0	16*	3	1
COc1ccc(Nc2nnc(-c3ccc4c(c3)OCO4)o2)cc1	-1	4	1	7	-5	4	nt	nt
Cc1c(O)ccc2c(CN3CCOCC3)cc(=O)oc12	-3	-4	3	15	-6	-2	nt	nt
CCOC(=O)C1(Cc2ccccc2)CCN(Cc2ccc(C)cc2)CC1	-1	6	2	10	-5	2	nt	nt
C[C@H]1C(c2ccccc2F)O[C@]2(C[C@H](O)c3ccccc3O2)C[C@@H]1O (some centres undefined)	-4	-4	9	5	3	4	nt	nt
Nc1cnccc1C(=O)O	-5	14*	0	0	-3	46*	-2	-3	DDE Tn7 confirm=-2;DDE Tn7 FP ctr=-3
O=C1Nc2ccccc2S/C1=C/c1cccs1	-3	-6	5	-15	-5	1	nt	nt
COc1ccc(/C=N/NC(=O)c2cc(-c3ccc4c(c3)OCO4)n[nH]2)cc1OC	0	-11	-1	6	-5	-14	nt	nt
CN(C)c1ccc(C=Cc2nccc3ccccc23)cc1	-22	30*	2	-5	-11	131*	2	54*	DDE Tn7 confirm=2;DDE Tn7 FP ctr=54*
CCOC(=O)NC(=O)/C(C#N)=C\Nc1sccc1C(=O)OC	1	17*	-8	-4	0	16*	1	2	DDE Tn7 confirm=1;DDE Tn7 FP ctr=2
Cc1ccc(-c2cc(C(=O)NN=Cc3cccc(OCc4ccccc4)c3)[nH]n2)cc1C	-1	-6	1	-6	-3	20*	8	16*
CCN1CCN(C(c2ccc(OC)cc2)c2nnnn2Cc2ccc3c(c2)OCO3)CC1 (centres undefined)	-1	3	0	2	2	5	nt	nt
COc1ccc(CN2CCC(CNC(=O)NC3CCC(C)CC3)CC2)cc1 (centres undefined)	2	-4	-1	-9	1	4	nt	nt
CC(C)c1ccc(CNc2nnnn2C)cc1	2	4	-4	-5	0	19*	0	0
CC(=O)N1CCN=C1SCc1ccc(Br)cc1	1	8	2	-1	7	20*	3	2
NC(N)=NS(=O)(=O)c1ccc(NC(=S)NC(=O)/C=C/c2cccs2)cc1	5	7	-6	-8	8	51*	-8	-8
COc1ccc(CNC(=O)C[C@H]2C[C@H](C(=O)N3CCOCC3)[C@@]3(C)c4[nH]c5cc(-c6ccco6)ccc5c4CCN3C2=O)cc1OC	1	46*	-3	-4	0	115*	2	1	DDE Tn7 confirm=2;DDE Tn7 FP ctr=1
C=CCn1c(=O)c2c(nc3n2CC(C)CN3Cc2ccccc2)n(C)c1=O (centres undefined)	-2	-8	4	10	-4	17*	-1	-12
O=C(NCc1cccs1)C1CCCN(S(=O)(=O)c2cccc3ccccc23)C1 (centres undefined)	3	6	3	-3	-1	1	nt	nt
O=C1C=C(N2CCOCC2)c2cccc3cccc1c23	-13	25*	0	0	-13	31*	7	8	DDE Tn7 confirm=7;DDE Tn7 FP ctr=8
N#CC(c1c(Cl)cccc1N1CCCCC1)N1CCCCC1 (centres undefined)	-2	-4	-1	10	-2	-4	nt	nt
O=C(Nc1ccccc1N1CCCC1)c1ccc(Cl)cc1Cl	-1	4	-1	-13	0	16*	0	-4
COc1ccc(C=NNC(=O)c2cc(-c3ccc(C)c(C)c3)n[nH]2)cc1OCc1ccccc1	-2	-6	9	-12	-1	16*	2	2
Cc1ccc(OS(=O)(=O)c2cn(C)c(=O)n(C)c2=O)cc1C	-2	2	0	4	1	-3	nt	nt
SMILES	UHRF1 binding	DDE Tn7 FP inh	LEDGF integ inh	TDP2 inh	MBD2 inh	Tn6 DDE FP	Tn6 DDE ctr	DDE Tn6 confirm	others
Cc1cc(O)cc(=O)n1-c1cccc(Br)c1	4	1	4	-4	1	0	nt	nt
C=CCN1C(=O)[C@H](CC(=O)NCC23CC4CC(CC(C4)C2)C3)[C@@]2(C(=O)OC)CCCCC=C12	-1	4	-1	-3	-2	0	nt	nt
O=C(CN1C(=O)c2cccnc2Oc2ccc(Cl)cc21)N1CCCC1	-3	3	4	3	3	16*	1	0
O=c1ccc2nc3ccccc3sc-2c1	3	-3	2	-2	5	20*	-6	15
Cn1c(=O)c2ccccc2n(C)c1=O	7	12	-5	2	2	7	nt	nt
C=C(C)C(=O)N1CC2(CC(c3cccc(NC(=O)CC(c4ccccc4)c4ccccc4)c3)=NO2)C[C@H]1C(N)=O (some centres undefined)	-3	4	-2	-11	-2	15*	2	2
O=C(NCCc1ccccc1)OCc1cn(-c2c(F)cccc2F)nn1	1	-6	-5	7	1	8	nt	nt
C[C@@H]1CN([C@@H](C)CO)C(=O)CCCn2nncc2CO[C@@H]1CN(C)C(=O)C1CC1	1	7	1	2	2	1	nt	nt
O=C1C(N2CCOCC2)=Cc2cccc3cccc1c23	-14	22*	7	5	-22	38*	0	16*	DDE Tn7 confirm=0;DDE Tn7 FP ctr=16*
